In ChEMBL document CHEMBL1148795 (J Med Chem, 2007):
The source made the active and inactive calls. The rule behind the calls is not given here.

Key:
[1] = target: Human immunodeficiency virus type 1 reverse transcriptase (Human immunodeficiency virus 1, UniProt Q72547); experiment: Inhibition of HIV1 reverse transcriptase
[2] = Cytotoxicity against human CEM-SS cells by MTT assay; type: cell-based
[3] = tested on: Human immunodeficiency virus 1; experiment: Antiviral activity against HIV1 with RT Y181C mutation; type: functional, organism-based
How it was run: (§1)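 Cytoprotection assay in CEM-SS cells infected with HIV-1 strains engineered to carry the NNRTI-resistance RT mutation (K103N or Y181C). Activity is expressed as the EC50 for protection of the cells from virus-induced cytopathic effect.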

[4] = tested on: Human immunodeficiency virus 1; experiment: Antiviral activity against HIV1 with RT K103N mutation; type: functional, organism-based; how it was run: as §1
[5] = Cytotoxicity against human MT4 cells by MTT assay; type: cell-based
[6] = Metabolic stability in rat plasma; type: ADME, cell-free
How it was run: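 Compounds were incubated in reconstituted rat plasma (two lots, checked with a control compound), with 1,1-diphenylethylene as internal standard. Aliquot supernatants were analysed by HPLC with UV detection. Half-lives came from regression fits of concentration versus time and were averaged over at least two replicates.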

[7] = tested on: Human immunodeficiency virus 1; experiment: Antiviral activity against HIV1 RF in human CEM-SS cells by XTT assay; type: functional, organism-based; settings: for EC50: Human immunodeficiency virus 1, RF
[8] = tested on: Human immunodeficiency virus 1; experiment: Antiviral activity against HIV1 3B in human MT4 cells by MTT assay; settings: for EC50: Human immunodeficiency virus 1, 3B
[9] = tested on: Human immunodeficiency virus 2; experiment: Antiviral activity against HIV2 ROD in human MT4 cells by MTT assay

COc1c(C)cc(/C(=C/CCCc2nnc(C)o2)c2ccc(C#N)cc2)cc1C(=O)SC
IC50 [1]: 0.45 µM | CC50 [2]: 4.8 µM | EC50 [3]: > 100 µM | EC50 [4]: > 50 µM | CC50 [5]: 7.6 µM | half-life [6]: 0.692 h | Activity [7]: inactive | Activity [8]: inactive | Activity [9]: inactive

COC(=O)c1cc(/C(=C\CCc2nnc(C)o2)c2cc(C)c3onc(OC)c3c2)cc(C)c1OC
IC50 [1]: 0.39 µM | CC50 [2]: 2.8 µM | EC50 [3]: > 100 µM | EC50 [4]: 0.8 µM | CC50 [5]: 6.4 µM | half-life [6]: 5.52 h | EC50 [7]: 0.36 µM | EC50 [8]: 0.42 µM | Activity [9]: inactive

COC(=O)c1cc(/C(=C\CCc2nnc(C)o2)c2cc(C)c3on(C)c(=O)c3c2)cc(C)c1OC
IC50 [1]: 7.4 µM | CC50 [2]: 7.7 µM | EC50 [3]: > 100 µM | EC50 [4]: > 50 µM | CC50 [5]: 41 µM | half-life [6]: 3.66 h | EC50 [7]: 3 µM | EC50 [8]: 2.7 µM | Activity [9]: inactive
